Reference: ChEMBL document CHEMBL4325893, “Synthesis and antibacterial profiles of targeted triclosan derivatives” (2019)
≈ marks a conversion by molar mass, not a printed value.

Columns and labels:
[1] = system: Staphylococcus haemolyticus; experiment: Antibacterial activity against Staphylococcus haemolyticus OCC 2223 after 18 hrs; format: functional; conditions: OCC 2223, 18 h
Procedure, shortened: (§1)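 Broth microdilution in Nutrient Broth No. 2. Ethanol stocks were diluted in broth to 0.01–128 µg/ml for triclosan and 0.25–256 µg/ml for glycosides. Overnight 37°C NB2 cultures were diluted 1 in 10^4 in saline and added to the wells. Plates were incubated at 37°C with OD read every 15 min after agitation. MIC was the lowest concentration giving no OD increase at 18 h.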

Escherichia coli [2] = experiment: Antibacterial activity against Escherichia coli OCC 122 after 18 hrs; format: functional; conditions: OCC 122, 18 h
Procedure, shortened: (§2)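 Broth microdilution in Nutrient Broth No. 2; stocks in ethanol diluted to 0.01–128 µg/ml (triclosan) or 0.25–256 µg/ml (glycosides). Overnight 37 °C NB2 cultures diluted 1 in 10^4 in saline and added to the dilutions. Incubation at 37 °C with agitation, OD read every 15 min; MIC is the lowest concentration preventing any OD rise after 18 h.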

Salmonella enteritidis = experiment: Antibacterial activity against Salmonella enterica subspecies enterica serotype Enteritidis 13076 after 18 hrs; format: functional, Salmonella enterica subsp. enterica serovar Enteritidis; conditions: Salmonella enterica, 13076, 18 h; procedure, shortened: as §2
Streptococcus viridans = experiment: Antibacterial activity against Streptococcus viridans OCC 234 after 18 hrs; format: functional; conditions: OCC 234, 18 h; procedure, shortened: as §1
[3] = system: Staphylococcus saprophyticus; experiment: Antibacterial activity against Staphylococcus saprophyticus ATCC 15305 after 18 hrs; format: functional; conditions: ATCC 15305, 18 h; procedure, shortened: as §1
Staphylococcus aureus [4] = experiment: Antibacterial activity against Staphylococcus aureus OCC 104 after 18 hrs; format: functional; conditions: OCC 104, 18 h; procedure, shortened: as §2
Escherichia coli [5] = experiment: Antibacterial activity against Escherichia coli ATCC 10536 after 18 hrs; format: functional; conditions: ATCC 10536, 18 h; procedure, shortened: as §2
[6] = Antibacterial activity against Salmonella enterica subspecies enterica serotype Poona NCTC 4840 after 18 hrs; format: functional, Salmonella enterica subsp. enterica serovar Poona; conditions: NCTC 4840, 18 h; procedure, shortened: as §2
Escherichia coli [7] = experiment: Antibacterial activity against Escherichia coli ATCC 35218 after 18 hrs; format: functional; conditions: ATCC 35218, 18 h; procedure, shortened: as §2
[8] = Antibacterial activity against Enterobacter cloacae ATCC 13047 after 18 hrs; format: functional, Enterobacter cloacae subsp. cloacae; conditions: ATCC 13047, 18 h; procedure, shortened: as §2
Klebsiella aerogenes = experiment: Antibacterial activity against Klebsiella aerogenes NCTC 8167 after 18 hrs; format: functional; conditions: NCTC 8167, 18 h; procedure, shortened: as §2
[9] = system: Staphylococcus epidermidis; experiment: Antibacterial activity against Staphylococcus epidermidis ATCC 14990 after 18 hrs; format: functional; conditions: ATCC 14990, 18 h; procedure, shortened: as §2
Aeromonas hydrophila = experiment: Antibacterial activity against Aeromonas hydrophila OCC 778 after 18 hrs; format: functional; conditions: OCC 778, 18 h; procedure, shortened: as §2
Pseudomonas aeruginosa = experiment: Antibacterial activity against Pseudomonas aeruginosa ATCC 27853 after 18 hrs; format: functional; conditions: ATCC 27853, 18 h; procedure, shortened: as §2
[10] = Antibacterial activity against Salmonella enterica subspecies enterica serotype Pullorum OCC 273 after 18 hrs; format: functional, Salmonella enterica subsp. enterica serovar Pullorum; conditions: OCC 273, 18 h; procedure, shortened: as §2
Streptococcus pneumoniae [11] = experiment: Antibacterial activity against Streptococcus pneumoniae 6305 after 18 hrs; format: functional; conditions: Streptococcus pneumoniae, 6305, 18 h; procedure, shortened: as §1
Citrobacter freundii = experiment: Antibacterial activity against Citrobacter freundii OCC 851 after 18 hrs; format: functional; conditions: OCC 851, 18 h; procedure, shortened: as §2
Serratia marcescens = experiment: Antibacterial activity against Serratia marcescens OCC 217 after 18 hrs; format: functional; conditions: OCC 217, 18 h; procedure, shortened: as §2
Streptococcus pneumoniae [12] = experiment: Antibacterial activity against Streptococcus pneumoniae ATCC 49619 after 18 hrs; format: functional; conditions: ATCC 49619, 18 h; procedure, shortened: as §1
Bacillus subtilis = experiment: Antibacterial activity against Bacillus subtilis NCTC 10073 after 18 hrs; format: functional; conditions: NCTC 10073, 18 h; procedure, shortened: as §2
Escherichia coli [13] = experiment: Antibacterial activity against Escherichia coli NCTC 13216 after 18 hrs; format: functional; conditions: NCTC 13216, 18 h; procedure, shortened: as §2
[14] = system: Salmonella enterica subsp. enterica serovar Abony; experiment: Antibacterial activity against Salmonella enterica subspecies enterica serotype Abony NCTC 6017 after 18 hrs; format: functional; conditions: NCTC 6017, 18 h; procedure, shortened: as §2
Staphylococcus aureus [15] = experiment: Antibacterial activity against Staphylococcus aureus ATCC 6538 after 18 hrs; format: functional; conditions: ATCC 6538, 18 h; procedure, shortened: as §2
Bacillus cereus = experiment: Antibacterial activity against Bacillus cereus ATCC 14579 after 18 hrs; format: functional; conditions: ATCC 14579, 18 h; procedure, shortened: as §2
[16] = system: Staphylococcus epidermidis; experiment: Antibacterial activity against Staphylococcus epidermidis ATCC 12228 after 18 hrs; format: functional; conditions: ATCC 12228, 18 h; procedure, shortened: as §2
Staphylococcus aureus [17] = experiment: Antibacterial activity against Staphylococcus aureus ATCC 9144 after 18 hrs; format: functional; conditions: ATCC 9144, 18 h; procedure, shortened: as §2
Hafnia alvei = experiment: Antibacterial activity against Hafnia alvei 13337 after 18 hrs; format: functional; conditions: Hafnia alvei, 13337, 18 h; procedure, shortened: as §2
[18] = Antibacterial activity against Salmonella enterica subspecies enterica serotype Indiana OCC 597 after 18 hrs; format: functional, Salmonella enterica subsp. enterica serovar Indiana; conditions: OCC 597, 18 h; procedure, shortened: as §2

## OC[C@H]1O[C@H](Oc2cc(Cl)ccc2Oc2ccc(Cl)cc2Cl)[C@@H](O)[C@@H](O)[C@@H]1O
[1]
  MIC: 8 µg/mL (≈ 17.7 µM)
Escherichia coli [2]
  MIC: 4 to 64 µg/mL (≈ 8.86 to 142 µM)
Salmonella enteritidis
  MIC: 16 to 64 µg/mL (≈ 35.4 to 142 µM)
Streptococcus viridans
  MIC: 128 µg/mL (≈ 283 µM)
[3]
  MIC: 32 µg/mL (≈ 70.8 µM)
Staphylococcus aureus [4]
  MIC: 2 to 8 µg/mL (≈ 4.43 to 17.7 µM)
Escherichia coli [5]
  MIC: 4 to 64 µg/mL (≈ 8.86 to 142 µM)
[6]
  MIC: 16 to 64 µg/mL (≈ 35.4 to 142 µM)
Escherichia coli [7]
  MIC: 4 to 64 µg/mL (≈ 8.86 to 142 µM)
[8]
  MIC: 8 µg/mL (≈ 17.7 µM)
Klebsiella aerogenes
  MIC: 32 µg/mL (≈ 70.8 µM)
[9]
  MIC: 4 to 8 µg/mL (≈ 8.86 to 17.7 µM)
Aeromonas hydrophila
  MIC: > 256 µg/mL
Pseudomonas aeruginosa
  MIC: > 256 µg/mL
[10]
  MIC: 16 to 64 µg/mL (≈ 35.4 to 142 µM)
Streptococcus pneumoniae [11]
  MIC: 64 µg/mL (≈ 142 µM)
Citrobacter freundii
  MIC: 64 µg/mL (≈ 142 µM)
Serratia marcescens
  MIC: > 256 µg/mL
Streptococcus pneumoniae [12]
  MIC: 64 µg/mL (≈ 142 µM)
Bacillus subtilis
  MIC: 128 µg/mL (≈ 283 µM)
Escherichia coli [13]
  MIC: 4 to 64 µg/mL (≈ 8.86 to 142 µM)
[14]
  MIC: 16 to 64 µg/mL (≈ 35.4 to 142 µM)
Staphylococcus aureus [15]
  MIC: 2 to 8 µg/mL (≈ 4.43 to 17.7 µM)
Bacillus cereus
  MIC: 256 µg/mL (≈ 567 µM)
[16]
  MIC: 4 to 8 µg/mL (≈ 8.86 to 17.7 µM)
Staphylococcus aureus [17]
  MIC: 2 to 8 µg/mL (≈ 4.43 to 17.7 µM)
Hafnia alvei
  MIC: 4 µg/mL (≈ 8.86 µM)
[18]
  MIC: 16 to 64 µg/mL (≈ 35.4 to 142 µM)
